Assay results gathered from unrelated publications.
Lines come from different studies, so protocols differ.
Target: Mitogen-activated protein kinase 4 (MAPK4, Homo sapiens, UniProt P31152)

COc1cnc(Nc2cccc(S(N)(=O)=O)c2)nc1N1CCN(c2ccccc2)CC1  remaining binding (binding; competition with immobilised ligand; 1 µM): 96%
CN(CCCC(F)(F)F)c1nccc(-c2cnn3ncccc23)n1  remaining binding (binding; 1 µM): 100%
O=C(c1ccc(Nc2ncc(Cl)c(-c3ccc(Cl)s3)n2)cc1)N1CCC(N2CCCC2)CC1  remaining binding (binding; competition with immobilised ligand; 1 µM): 0.3%
N[C@@H]1CCN(c2nccc(-c3cnn4ncccc34)n2)C1  remaining binding (binding; 1 µM): 100%
CS(=O)(=O)N1CCCC(NC(=O)[C@H](CCC2CCCCC2)NC(=O)c2ccc(CNC(=O)c3cnc4ccccn34)cc2)C1 (stereo partly drawn)  remaining binding (cell-free assay; competition with immobilised ligand; 0.1 µM): 100%
O=C(NCC1CCOCC1)c1n[nH]cc1NC(=O)c1c(F)cccc1F  remaining binding (binding; competition with immobilised ligand; 1 µM): 99%
Cc1cnc(Nc2ccc(C(=O)N3CCC(N4CCCC4)CC3)cc2)nc1-c1cc2ccccc2s1  remaining binding (binding; competition with immobilised ligand; 1 µM): 39%
Nc1ncc2c(n1)-c1c([nH]c3ccc(C#CC4CC4)cc13)CCCC2  remaining binding (binding; competition with immobilised ligand; 1 µM): 96%
c1ccc(N2CCN(Cc3nc4ccccc4[nH]3)CC2)nc1  remaining binding (binding; competition with immobilised ligand; 1 µM): 100%
COc1ncc2cc3ccccc3nc2c1C#N  remaining binding (cell-free assay; competition with immobilised ligand; 5 µM): 100%
c1cncc(-c2cccc(Nc3nccc(NC4CCCCC4)n3)c2)c1  remaining binding (binding; competition with immobilised ligand; 10 µM): 95%
FC(F)(F)Oc1cccc(-c2cnc3ccc(-c4ccncc4)nn23)c1  remaining binding (cell-free assay; competition with immobilised ligand; 5 µM): 100%
O=C(Nc1ccc(Oc2ccc(F)cc2)cc1)N1CCc2ncccc2[C@H]1c1ccc(F)cc1  remaining binding (cell-free assay; competition with immobilised ligand; 1 µM): 95%
c1cnn2ncc(-c3ccnc(N4CCC45COC5)n3)c2c1  remaining binding (binding; 1 µM): 83%
Cn1nc(C(F)(F)F)cc1-c1cnc(N2CCc3cc(S(=O)(=O)Nc4c(F)cc(Cl)cc4F)cc(N4CCCC4=O)c32)nc1  remaining binding (cell-free assay; competition with immobilised ligand; 1 µM): 100%
CN(C)c1nccc(-c2cnn3ncccc23)n1  remaining binding (binding; 1 µM): 100%
CCS(=O)(=O)c1cc2cc(C[C@](O)(CC(C)(C)c3ccc(F)cc3C(N)=O)C(F)(F)F)[nH]c2cn1  remaining binding (cell-free assay; competition with immobilised ligand; 1 µM): 100%
C[C@H]1CCN(c2nccc(-c3cnn4ncccc34)n2)C1  remaining binding (binding; 1 µM): 93%
CO[C@@H](C)c1c(Nc2ccc([C@@H](N(C)C(=O)C3CCS(=O)(=O)CC3)C(F)(F)F)cc2)cnc2cc(Cl)nn12  remaining binding (cell-free assay; competition with immobilised ligand; 1 µM): 100%
COc1ccnn2ncc(-c3ccnc(N(C)C)n3)c12  remaining binding (binding; 1 µM): 100%
O=C(NCCCN1CCOCC1)c1ccc(Nc2ncc(Cl)c(-c3ccc(Cl)s3)n2)cc1  remaining binding (binding; competition with immobilised ligand; 1 µM): 1.4%
